From ChEMBL document CHEMBL1144466, “Mutant prevention concentrations of fluoroquinolones for Enterobacteriaceae expressing the plasmid-carried quinolone resistance determinant qnrA1” (2007)
Converted amounts (≈) assume the structure as drawn.

Assays:
[1] = test system: Escherichia coli; assay: Antimicrobial activity against qnrA1 expressing Escherichia coli J53/p1960 expressing porins by microdilution method; assay type: functional; conditions: for MIC: Escherichia coli, J53
Summary of the method: (§1)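 Microdilution MICs (μg/ml) of ciprofloxacin, levofloxacin or moxifloxacin against Enterobacteriaceae strains differing in qnrA1 carriage: qnrA1 cloned in pACYC184 in E. coli DH10B, natural qnrA1 plasmids transferred to E. coli J53, clinical K. pneumoniae, and qnrA1-negative isogenic controls.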

[2] = test system: Escherichia coli; assay: Antimicrobial activity against Escherichia coli J53 expressing porins by microdilution method; assay type: functional; summary of the method: as §1
[3] = test system: Escherichia coli; assay: Antimicrobial activity against Escherichia coli J53 GyrA/ParC mutant expressing porins by microdilution method; assay type: functional
[4] = test system: Klebsiella pneumoniae; assay: Antimicrobial activity against qnrA1 expressing Klebsiella pneumoniae UAB1 expressing porins by microdilution method; assay type: functional; conditions: for MIC: Klebsiella pneumoniae, UAB1
[5] = test system: Escherichia coli; assay: Antimicrobial activity against qnrA1 expressing Escherichia coli DH10B expressing porins by microdilution method; assay type: functional; conditions: for MIC: Escherichia coli, DH10B; summary of the method: as §1
[6] = test system: Klebsiella pneumoniae; assay: Antimicrobial activity against Klebsiella pneumoniae C2/pMG252 GyrA Ser83Phe mutant expressing porins by microdilution method; assay type: functional; conditions: for MIC: Klebsiella pneumoniae, C2
[7] = test system: Escherichia coli; assay: Antimicrobial activity against qnrA1 expressing Escherichia coli DH10B GyrA/ParC mutant expressing porins by microdilution method; assay type: functional
[8] = test system: Klebsiella pneumoniae; assay: Antimicrobial activity against qnrA1 expressing Klebsiella pneumoniae UAB1 GyrA/ParC mutant expressing porins by microdilution method; assay type: functional
[9] = test system: Klebsiella pneumoniae; assay: Antimicrobial activity against qnrA1 expressing Klebsiella pneumoniae 1960 GyrA Ser83Phe/ParC mutant expressing porins by microdilution method; assay type: functional
Summary of the method: (§2)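 Mutants were selected on Mueller-Hinton agar containing ciprofloxacin or moxifloxacin, with colonies allowed to grow for up to 96 h. Colonies recovered one concentration step below the MPC were tested for ciprofloxacin MIC (μg/ml) by microdilution.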

[10] = test system: Escherichia coli; assay: Antimicrobial activity against Escherichia coli DH10B expressing porins by microdilution method; assay type: functional; conditions: for MIC: Escherichia coli, DH10B; summary of the method: as §1
[11] = test system: Escherichia coli; assay: Antimicrobial activity against Escherichia coli J53/p1132 negative expressing porins by microdilution method; assay type: functional; summary of the method: as §1
[12] = test system: Escherichia coli; assay: Antimicrobial activity against qnrA1 expressing Escherichia coli J53/pN5 expressing porins by microdilution method; assay type: functional; conditions: for MIC: Escherichia coli, J53; summary of the method: as §1
[13] = test system: Klebsiella pneumoniae; assay: Antimicrobial activity against qnrA1 expressing Klebsiella pneumoniae 1132 expressing porins by microdilution method; assay type: functional; conditions: for MIC: Klebsiella pneumoniae; summary of the method: as §1
[14] = test system: Klebsiella pneumoniae; assay: Antimicrobial activity against qnrA1 expressing Klebsiella pneumoniae N5 expressing porins by microdilution method; assay type: functional; conditions: for MIC: Klebsiella pneumoniae, N5; summary of the method: as §1
[15] = test system: Klebsiella pneumoniae; assay: Antimicrobial activity against qnrA1 expressing Klebsiella pneumoniae N5 GyrA/ParC mutant expressing porins by microdilution method; assay type: functional
[16] = test system: Escherichia coli; assay: Antimicrobial activity against qnrA1 expressing Escherichia coli J53/pMG252 expressing porins by microdilution method; assay type: functional; conditions: for MIC: Escherichia coli, J53; summary of the method: as §1
[17] = test system: Escherichia coli; assay: Antimicrobial activity against Escherichia coli DH10B/pACYC184 expressing porins by microdilution method; assay type: functional; conditions: for MIC: Escherichia coli, DH10B; summary of the method: as §1
[18] = test system: Klebsiella pneumoniae; assay: Antimicrobial activity against Klebsiella pneumoniae C2/pMG252 GyrA Ser83Phe/ParC mutant expressing porins by microdilution method; assay type: functional; summary of the method: as §2
[19] = test system: Klebsiella pneumoniae; assay: Antimicrobial activity against Klebsiella pneumoniae C2 GyrA Ser83Phe/ParC mutant expressing porins by microdilution method; assay type: functional; summary of the method: as §2
[20] = test system: Escherichia coli; assay: Antimicrobial activity against Escherichia coli J53/p1132 negative GyrA/ParC mutant expressing porins by microdilution method; assay type: functional
[21] = test system: Klebsiella pneumoniae; assay: Antimicrobial activity against qnrA1 expressing Klebsiella pneumoniae1960 GyrA Ser83Phe mutant expressing porins by microdilution method; assay type: functional; conditions: for MIC: Klebsiella pneumoniae
[22] = test system: Klebsiella pneumoniae; assay: Antimicrobial activity against qnrA1 expressing Klebsiella pneumoniae 1132 GyrA/ParC mutant expressing porins by microdilution method; assay type: functional
[23] = test system: Escherichia coli; assay: Antimicrobial activity against qnrA1 expressing Escherichia coli J53/p1960 GyrA/ParC mutant expressing porins by microdilution method; assay type: functional
[24] = test system: Klebsiella pneumoniae; assay: Antimicrobial activity against Klebsiella pneumoniae C2 GyrA Ser83Phe mutant lacking porins by microdilution method; conditions: for MIC: Klebsiella pneumoniae, C2
[25] = test system: Escherichia coli; assay: Antimicrobial activity against qnrA1 expressing Escherichia coli J53/pN5 GyrA/ParC mutant expressing porins by microdilution method; assay type: functional
Summary of the method: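 Broth microdilution MIC, in μg/ml, with ciprofloxacin, levofloxacin or moxifloxacin against the E. coli J53 transconjugant carrying qnrA1.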

[26] = test system: Escherichia coli; assay: Antimicrobial activity against qnrA1 expressing Escherichia coli J53/pMG252 GyrA/ParC mutant expressing porins by microdilution method; assay type: functional

Row | SMILES | MPC [1] [µg/mL] | MPC [2] [µg/mL] | MPC [4] [µg/mL] | MIC [4] [µg/mL] | MPC [5] [µg/mL] | MIC [6] [µg/mL] | MIC [8] [µg/mL] | MIC [9] [µg/mL] | MPC [10] [µg/mL] | MPC [11] [µg/mL] | MPC [12] [µg/mL] | MPC [13] [µg/mL] | MIC [13] [µg/mL] | MPC [14] [µg/mL] | MIC [15] [µg/mL] | MPC [16] [µg/mL] | MPC [17] [µg/mL] | MIC [18] [µg/mL] | MIC [19] [µg/mL] | MIC [21] [µg/mL] | also measured
1 | COc1c(N2C[C@@H]3CCCN[C@@H]3C2)c(F)cc2c(=O)c(C(=O)O)cn(C3CC3)c12 [MOXIFLOXACIN] | 4 | 0.125 | 32 | 4 (≈ 9.96 µM) | 2 | 1 (≈ 2.49 µM) | 32 (≈ 79.7 µM) | 16 (≈ 39.9 µM) | 0.06 | 0.25 | 4 | 32 | 8 (≈ 19.9 µM) | 16 | 4 (≈ 9.96 µM) | 4 | 0.06 | 32 (≈ 79.7 µM) | 2 (≈ 4.98 µM) | 2 (≈ 4.98 µM) | MIC [1]: 0.125 µg/mL (≈ 0.311 µM); MIC ([2]; Escherichia coli, J53): 0.015 µg/mL (≈ 0.0374 µM); MIC [3]: 0.5 µg/mL (≈ 1.25 µM); MIC [5]: 0.125 µg/mL (≈ 0.311 µM); MIC [7]: 0.5 µg/mL (≈ 1.25 µM); MIC [10]: 2 ng/mL (≈ 0.00498 µM); MIC ([11]; Escherichia coli, J53): 0.015 µg/mL (≈ 0.0374 µM); MIC [12]: 0.125 µg/mL (≈ 0.311 µM); MIC [14]: 0.5 µg/mL (≈ 1.25 µM); MIC [16]: 0.5 µg/mL (≈ 1.25 µM); MIC [17]: 2 ng/mL (≈ 0.00498 µM); MIC [20]: 0.25 µg/mL (≈ 0.623 µM); MIC [22]: 16 µg/mL (≈ 39.9 µM); MIC [23]: 4 µg/mL (≈ 9.96 µM); MPC [24]: 4 µg/mL; MIC [24]: 0.125 µg/mL (≈ 0.311 µM)
2 | O=C(O)c1cn(C2CC2)c2cc(N3CCNCC3)c(F)cc2c1=O [CIPROFLOXACIN] | 4 | 0.06 | 16 | 2 (≈ 6.04 µM) | 2 | 2 (≈ 6.04 µM) | 16 (≈ 48.3 µM) | 32 (≈ 96.6 µM) | 0.015 | 0.06 | 4 | 32 | 4 (≈ 12.1 µM) | 4 | 8 (≈ 24.1 µM) | 4 | 0.015 | 64 (≈ 193 µM) | 4 (≈ 12.1 µM) | 1 (≈ 3.02 µM) | MPC [6]: 128 µg/mL; MIC [14]: 0.25 µg/mL (≈ 0.754 µM); MPC [21]: 64 µg/mL; MIC [22]: 16 µg/mL (≈ 48.3 µM); MPC [24]: 8 µg/mL; MIC [24]: 0.25 µg/mL (≈ 0.754 µM)
3 | C[C@H]1COc2c(N3CCN(C)CC3)c(F)cc3c(=O)c(C(=O)O)cn1c23.C[C@H]1COc2c(N3CCN(C)CC3)c(F)cc3c(=O)c(C(=O)O)cn1c23.O [LEVOFLOXACIN] | 4 | 0.06 | 16 | 2 | 2 | 2 | 16 | 64 | 0.015 | 0.06 | 4 | 32 | 4 | 4 | 8 | 4 | 0.015 | 64 | 8 | 2 | MIC [1]: 0.125 µg/mL; MIC [5]: 0.125 µg/mL; MPC [6]: 128 µg/mL; MIC [10]: 4 ng/mL; MIC [12]: 0.125 µg/mL; MIC [25]: 4 µg/mL; MIC [26]: 2 µg/mL; MIC [16]: 0.25 µg/mL; MIC [17]: 4 ng/mL; MPC [21]: 64 µg/mL; MIC [22]: 16 µg/mL; MIC [23]: 2 µg/mL; MPC [24]: 8 µg/mL; MIC [24]: 0.25 µg/mL
